Assay results gathered from unrelated publications.
Lines come from different studies, so protocols differ.
Target: Serine/threonine-protein kinase ULK3 (ULK3, Homo sapiens, UniProt Q6PHR2)
Sequence (Q6PHR2 1-472, as in one of the studies): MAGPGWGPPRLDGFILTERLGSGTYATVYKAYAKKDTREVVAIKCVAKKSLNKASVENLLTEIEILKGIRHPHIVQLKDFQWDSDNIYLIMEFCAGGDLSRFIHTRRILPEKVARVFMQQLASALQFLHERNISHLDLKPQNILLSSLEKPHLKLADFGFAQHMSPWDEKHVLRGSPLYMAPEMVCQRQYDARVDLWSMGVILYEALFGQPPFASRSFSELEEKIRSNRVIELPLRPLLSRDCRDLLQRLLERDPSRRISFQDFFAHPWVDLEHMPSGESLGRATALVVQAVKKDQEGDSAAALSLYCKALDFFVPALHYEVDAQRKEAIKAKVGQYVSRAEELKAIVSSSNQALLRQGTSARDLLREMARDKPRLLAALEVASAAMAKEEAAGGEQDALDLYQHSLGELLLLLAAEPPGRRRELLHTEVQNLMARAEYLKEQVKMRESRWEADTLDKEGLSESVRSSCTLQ

Structure (SMILES) | test | conditions | remaining binding [%]
Cn1cc(Cl)c2c(Oc3c(F)cc(Nc4cc(Cl)nc(N)n4)cc3F)ccnc21 | cell-free assay, competition with immobilised ligand | 0.1 µM | 85
c1cnn2ncc(-c3ccnc(N4CCC45COC5)n3)c2c1 | binding | 1 µM | 64
COc1cnc(Nc2cccc(S(N)(=O)=O)c2)nc1N1CCN(c2ccccc2)C(=O)C1 | binding, competition with immobilised ligand | 1 µM | 45
Cc1cnc(Nc2ccc(C(=O)N3CCC(N4CCCC4)CC3)cc2)nc1-c1cc2ccccc2s1 | binding, competition with immobilised ligand | 1 µM | 0.3
CC(=O)Nc1c(C(C)=O)c(=O)n(C)c2nc(-c3ccc(Cl)cc3Cl)c(-c3ccc(Cl)cc3)cc12 | cell-free assay, competition with immobilised ligand | 1 µM | 75
N[C@H]1CCN(c2nccc(-c3cnn4ncccc34)n2)C1 | binding | 1 µM | 86
CN(C)c1ncnc(-c2ccc3nc(Nc4cc(CN5CCN(C(=O)CC(F)(F)F)CC5)ccn4)[nH]c3c2)c1Cl | cell-free assay, competition with immobilised ligand | 1 µM | 61
CN(c1nccc(-c2cnn3ncccc23)n1)C1CC1 | binding | 1 µM | 100
CS(=O)(=O)NCC[C@H](NC(=O)c1cncc2c1cnn2-c1ccc(F)cc1)c1ccnc(S(C)(=O)=O)c1 | cell-free assay, competition with immobilised ligand | 1 µM | 100
CC1CCCN1c1nccc(-c2cnn3ncccc23)n1 (centres unmarked) | binding | 1 µM | 100
O=C(NCC1CCOCC1)c1n[nH]cc1NC(=O)c1c(F)cccc1F | binding, competition with immobilised ligand | 1 µM | 85
C[C@@H]1CCN(c2nccc(-c3cnn4ncccc34)n2)C1 | binding | 1 µM | 80
O=C(Nc1ccc(Oc2ccc(F)cc2)cc1)N1CCc2ncccc2[C@H]1c1ccc(F)cc1 | cell-free assay, competition with immobilised ligand | 1 µM | 99
CN(C)c1nccc(-c2cnn3ncccc23)n1 | binding | 1 µM | 77
c1cncc(-c2cccc(Nc3nccc(NC4CCCCC4)n3)c2)c1 | binding, competition with immobilised ligand | 10 µM | 44
CCN1CCN(Cc2ccc(C(=O)Nc3ccc(C)c(Oc4ccc5c(c4)CC(=O)N5)c3)cc2C(F)(F)F)CC1 | binding, competition with immobilised ligand | 1 µM | 100
O=C(c1ccc(Nc2ncc(Cl)c(-c3ccc(Cl)s3)n2)cc1)N1CCC(N2CCCC2)CC1 | binding, competition with immobilised ligand | 1 µM | 0.1
CS(=O)(=O)N1CCCC(NC(=O)[C@H](CCC2CCCCC2)NC(=O)c2ccc(CNC(=O)c3cnc4ccccn34)cc2)C1 (some centres unmarked) | cell-free assay, competition with immobilised ligand | 0.1 µM | 100
O=C(c1ccc(Nc2ncc(Cl)c(-c3cc4ccccc4s3)n2)cc1)N1CCC(N2CCCC2)CC1 | binding, competition with immobilised ligand | 1 µM | 0.2
Nc1ncc2c(n1)-c1c([nH]c3ccc(C#CC4CC4)cc13)CCCC2 | binding, competition with immobilised ligand | 1 µM | 86
